Screening data deposited in PubChem BioAssay by several laboratories.
HCV NS3 hel inh – inhibitors of Hepatitis C virus NS3 helicase; NS3 helicase DNA unwinding, Cy5 molecular beacon fluorescence; inhibition, % at 10.9 µM; 0.56% of 290,000 active; AID 1800;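 active means inhibition above the mean of all tested compounds plus 3 SD, set per campaign, cut at about 35% in these data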
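assay system = NS3 helicase fragment of HCV | buffer or medium = MOPS pH 6.5, MgCl2, DTT, Tween20, BSA | timing = 60 min unwinding reaction at 25 °C after ATP addition | signal = Cy5 beacon fluorescence read at start and 1 h | read-out basis = % inhibition of unwinding | control set = low DMSO, high thioflavine S at 110 µM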
HSP90 inh – blocks HSP90-mediated luciferase refolding in reticulocyte lysate; Rabbit reticulocyte lysate, luciferase refolding luminescence, 3 h; inhibition, % at 5.6 µM; 0.91% of 290,000 active;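 active means inhibition above the screen-wide mean plus 3 SD, computed separately per campaign, cut at about 16% in these data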;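 further: inhibitors lower the luminescence because luciferase stays unfolded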
FID counter – counter-screen for HCV NS3 helicase inhibitors: DNA intercalator displacement; 0.17% of 290,000 active; AID 1845; DNA fluorescent intercalator displacement, fluorescence; inhibition, % at 7.9 µM; in the data active means inhibition above about 37%;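 further: higher means more ethidium bromide displaced from hairpin DNA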
HSF-1 act – increases HSF-1 driven luciferase reporter signal. NIH3T3-HGL HSF-1 luciferase reporter, MG132, 8 h; 100% = twice DMSO control signal. activation, % at 9 µM. 1.7% of 300,000 active;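 active means mean replicate activation of at least 50% with a set share of replicates each reaching 50%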
HSF1 inhib – HSF1 inhibition. NIH3T3-HGL HSE-luciferase, MG132-induced, luminescence 8 h; stronger effect = lower value. activity change, negative = inhibition, % at 7.5 µM (by protocol). 0.77% of 300,000 active. AID 2098;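 active means more than half of replicate wells show activity change below -50%, luminescence cut by over half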;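 further: luciferase reports HSF-1 transcriptional activity via heat shock element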
core dimer inh – HCV core protein dimerization inhibition; 0.33% of 300,000 active; TR-FRET GST/Flag-core106 dimerization, 1536-well; inhibition, % at 5 µM;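 active means inhibition above the mean of all tested compounds plus 3 SD, set per screening campaign, cut at about 45% in these data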
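Assay system: Tagged HCV core106 pair (GST and Flag) | Buffer or medium: KF-containing HEPES buffer, pH 7.45, DTT, CHAPS, BSA | Also added: Eu donor and XL665 acceptor anti-tag antibodies | Dosing: One concentration, 5 µM, in 0.5% DMSO | Timing: 4 h at 22.5 °C | Technique: TR-FRET 671 and 617 nm emission | Repeats: Singlicate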
Each line names hits and unclear results; the compound was inactive in the other large screens. Hits are enriched below; roughly 3.9% of the tested compounds scored in any of these assays.

Cc1ccc(-n2cnc3sc(C)c(C)c3c2=O)cc1	HSF-1 act 59.5
CCC(=O)Nc1cccc(NC(=S)NC(=O)c2ccccc2)c1	HSF-1 act 54
O=C(O)c1cccnc1C(=O)c1ccccc1	none (no result: HCV NS3 hel inh, HSP90 inh, FID counter)
COc1ccc(C(=O)N/N=C/c2ccc(OC)c(COc3ccccc3)c2)cc1	none
COc1cccc(N(C(=O)c2nc3nccc(C)n3n2)c2nc3ccccc3s2)c1	HSF-1 act 121.0
CN(C)CCCN1C(=O)c2cccc3cccc(c23)C1=O	none
CC(=O)N(C)c1ccc(N=Nc2c(C)[nH]n(-c3ccccc3)c2=O)cc1	none
COc1cccc(NC(=O)Cc2ccccc2)c1	none
CC(=O)NCCC(=O)Nc1nc(-c2cccs2)c(-c2cccs2)s1	HSF-1 act 182
Cc1cc2sc(NC(=O)c3ccco3)nc2cc1Cl	HSF-1 act 66
Nn1c(SCC(=O)N2CCOCC2)nnc1C1CC1	HSF-1 act 83
O=C(c1ccccc1)N1CCCCC(Cl)C1=O (centres undefined)	none
CCCCc1n[nH]c2c1/C(=N/OCC)CC(C)(C)C2	HSF1 inhib -74
CCN(CC)CCSc1nnc2c3ccccc3n(Cc3ccccc3)c2n1	none
CSc1ccc(/C=N/Nc2nc(C)cc(=O)[nH]2)cc1	none
O=[N+]([O-])c1cccnc1NCCNc1ncc(C(F)(F)F)cc1Cl	HSF-1 act 85
CCC(C)N=C1CC(C)(C)CC(=O)/C1=C(/O)Cc1ccccc1 (centres undefined)	none
O=C(N/N=C/C=C\c1ccccc1[N+](=O)[O-])c1cccs1	none
Cc1ccc(O)c(-c2cc(-c3ccccc3F)[nH]n2)c1	HSF-1 act 156.9
Nc1nn2cc(-c3ccccc3)nc2c2ccccc12	HSF-1 act 58.0
Cc1ccc(/C=[N+](\[O-])c2ccc(N(C)C)cc2)c2nsnc12	HSF1 inhib -57.0 (no result: core dimer inh)
Cc1ccc(NC(=O)CNC(=O)CC23CC4CC(CC(C4)C2)C3)c(O)c1	none (no result: HCV NS3 hel inh, HSP90 inh, FID counter)
c1ccc(CCNc2nc3ccccc3n3nnnc23)cc1	none
CC(=O)Nc1ccc(C(=O)OCCc2ccccc2)cc1	HSF-1 act 56
O=S(=O)(NCCc1ccccc1)c1ccc(S(=O)(=O)N2CCCCC2)cc1	none
O=C(c1ccc2nccnc2c1)N1CCCC(Nc2ccc(F)c(F)c2)C1 (centres undefined)	HSF-1 act 59
CCOC(=O)c1c(NC(=O)c2cccs2)sc2c1CCC2	none (no result: HCV NS3 hel inh, HSP90 inh, FID counter)
Cc1ccc2c(c1)[nH]c1c(=O)n(Cc3ccccn3)cnc12	none
O=C(NCc1ccco1)c1ccc(S(=O)(=O)N2CCOCC2)cc1	core dimer inh 47.8
Nn1c(SCC(=O)Nc2ccccc2)nnc1C1CCCCC1	none (no result: HCV NS3 hel inh, HSP90 inh, FID counter)
C=CCNC(=O)c1onc(CSc2cccc(OC)c2)c1C(=O)O	none
COc1ccc(CCNC(=O)C2CC(c3ccccc3[N+](=O)[O-])=NO2)cc1 (centres undefined)	none
CCN(CC)Cc1cc(Nc2ccnc3cc(Cl)ccc23)ccc1O	FID counter 69
CCC1CCCCN1CCCNC(=O)Cn1c2ccccc2c2nc(=O)cc(C)n21 (centres undefined)	HSF-1 act 63.8
NC[C@@]12CCCC1C1CCC2C1 (some centres undefined)	none
O=c1c(=Nc2ccccc2O)c(=O)c2ccccc12	HSF-1 act 55.1
Cc1ccc2cc(CCNC(=O)c3ccc(Br)o3)c(=O)[nH]c2c1	none
CCN(c1ccccc1)S(=O)(=O)c1ccc(Cl)c(C(=O)N(CC2CCCO2)C2CCS(=O)(=O)C2)c1 (centres undefined)	HSF1 inhib -58
O=C(/C=C/c1ccccc1)c1ccccc1	none
O=C(c1ccccc1)c1cc2ccccc2o1	HSF-1 act 54.2
CC(=O)Nc1cccc(-c2csc(Nc3ccc(C)cn3)n2)c1	HSF-1 act 67
COc1cc(/C=C2/CCC/C(=C\c3cc(O)c(OC)c(Cl)c3)C2=O)cc(Cl)c1O	HSF-1 act 204.1, core dimer inh 50.3
Cc1ccc(-c2nc(=S)c3c(n2Cc2ccco2)CC(C)(C)OC3)cc1	none
Cc1cc(C(=O)c2ccccc2)c(NC(=O)CN2CCOCC2)s1	none
O=C(Nc1ccc2c(c1)OCCO2)N1CCN(c2ccccc2)CC1	HSF1 inhib -57
CNC(=S)NNC(=O)COc1ccccc1C	HSF-1 act 56.7
CC(C)(C)OC(=O)NNC1CC(=O)N(c2ccccc2F)C1=O (centres undefined)	none
Oc1ccc2ccccc2c1N=Nc1ccccc1F	none
CSC1=NCCN1C(=O)c1c(-c2c(F)cccc2Cl)noc1C	none
COc1ccc(NC(=O)c2cccc3c2C(=O)N(C2CCCCC2)C3)cc1	none
Oc1ccccc1N1CCN(c2ncnc3scc(-c4ccccc4)c23)CC1	none
CCc1nn2c(=O)cc(COc3ccc(/C=C4\C(=N)N5N=C(C)SC5=NC4=O)cc3)nc2s1	core dimer inh 47
CC(C)c1ccc(N(C(=O)c2csnn2)C(C(=O)NC(C)(C)C)c2ccncc2)cc1 (centres undefined)	HSF-1 act 66
Cc1c(NC(=O)COC(=O)c2cc(-c3ccc(-c4ccccc4)cc3)nc3ccccc23)c(=O)n(-c2ccccc2)n1C	HSF-1 act inconclusive, core dimer inh 49.2
C/C(=C\c1ccc(Cl)cc1)C(=O)c1c(C)cc(C)[nH]c1=O	none
CCC(C(=O)Nc1ccc2c(c1)OCCO2)n1nnc2ccccc2c1=O (centres undefined)	none
CCOc1ccc(-c2nc(CSCC(=O)N3CCN(c4cccc(OC)c4)CC3)c(C)o2)cc1	HSP90 inh 24
Cc1ccc2sc(NNC(=O)c3cc(=O)c4ccccc4o3)nc2c1C	HSP90 inh 18.4
COc1cc(C(=O)N2CCN(C(=O)CC(C)C)CC2)cc(OC)c1OC	HSF1 inhib -72.6
Cc1cccc(C)c1Nc1nnc(SC/C(O)=C(\C#N)c2nc3ccccc3[nH]2)s1	none
Cc1ccc2c(c1)N(CC(=O)O)C(=O)CO2	HSF1 inhib -79.6
CC1CN(CCCCOc2ccc(Cl)c3ccccc23)CC(C)O1 (centres undefined)	none
Nc1cccc(/C=C/c2ccncc2)c1	HSF-1 act 54
CCOC(=O)Cn1c(=O)oc2cc(S(=O)(=O)NCCC(C)C)ccc21	HSF1 inhib -70
